Sampled rows, rich in hits. Any-hit rate of the full collection: about 2%.
LMP1 NFkB inh – reduces LMP1-driven NF-kappaB luciferase signal | LMP1-induced NF-kappaB luciferase reporter cells, luminescence | inhibition, % at 12.5 µM | actives 0.69% (n = 350,000) | AID 504558; in the data active = inhibition above about 41%; inconclusive = no clear call, values can overlap the other calls;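 note: 0% = neutral control wells and 100% = reference inhibitor control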
HIF activator – HIF pathway transcriptional activation | U2OS HRE-luciferase reporter, luminescence; normalized: DMSO 0%, desferrioxamine 100% | actives 0.32% (n = 300,000) | activation, % at 7.5 µM (by protocol);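 active = mean activation of at least 10% of the iron chelator positive control signal, with at least half of replicates also reaching 10%; inconclusive = mean and replicate majority disagree about reaching 10%; inactive = mean and most replicates under 10%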
NR2E3 ag-1 – NR2E3 (human) agonism; GST-NR2E3/biotin-RetCOR TR-FRET, 1536-well; inhibition of corepressor binding, % at 4.78 µM; actives 0.12% (n = 320,000);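 active = percent inhibition above the cutoff of mean plus 3 SD of all tested compounds, set per screening campaign, cut at about 20% in these data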;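 note: 0% = DMSO wells and 100% = biotin wells as full block of FRET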
Target sequence (Q9Y5X4 whole entry, looked up): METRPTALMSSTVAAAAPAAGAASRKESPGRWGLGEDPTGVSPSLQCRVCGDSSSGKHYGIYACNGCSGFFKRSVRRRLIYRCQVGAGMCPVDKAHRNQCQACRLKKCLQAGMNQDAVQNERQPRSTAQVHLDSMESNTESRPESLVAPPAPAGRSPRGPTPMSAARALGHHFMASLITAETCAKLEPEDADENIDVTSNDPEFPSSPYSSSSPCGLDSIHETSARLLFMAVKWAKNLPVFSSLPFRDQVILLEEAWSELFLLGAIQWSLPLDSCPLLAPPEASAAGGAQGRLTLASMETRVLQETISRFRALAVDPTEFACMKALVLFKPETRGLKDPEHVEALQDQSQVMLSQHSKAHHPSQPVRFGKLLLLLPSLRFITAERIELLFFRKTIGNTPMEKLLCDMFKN
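System: GST-NR2E3 and biotin-RetCOR proteins; probe or stimulus: 7 nM biotin-RetCOR; doses: compound at 4.8 µM, single dose; schedule: Compound–protein incubation for 5 h at 4 °C; detection: time-resolved FRET; read-out: percent inhibition; controls: biotin wells as high control, 0.6% DMSO wells as low control; format: 1536-well plates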
TROY signal inh – TROY signaling inhibition. Q293 LMP1-TROYcd NF-kB luciferase reporter, 4 h. inhibition, % at 10 µM. actives 0.98% (n = 360,000). AID 1347056;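 active = compounds whose plate-normalised and pattern-corrected inhibition of the luciferase reporter signal at the single screening dose is 50% or more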
NR2E3 ag-2 – activates human NR2E3 receptor; inhibition of corepressor binding, % at 3.98 µM; actives 0.35% (n = 360,000); Q9Y5X4; CHO-S Gal4-NCOR/VP16-NR2E3 two-hybrid, luciferase;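 active = inhibition above the mean of all tested compounds plus 3 SD, cut at about 70% in these data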;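 note: 0% = DMSO with NR2E3 transfected cells and 100% = cells lacking NR2E3 construct; higher means lower luciferase signal from less NR2E3 corepressor binding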
* = called active by the depositor; u = inconclusive; x = no result shown.

SMILES | LMP1 NFkB inh | HIF activator | NR2E3 ag-1 | TROY signal inh | NR2E3 ag-2
CN1CCN(c2cccc3c2C(=O)c2ccccc2C3=O)CC1 | 6 | 0 | x | 64* | 1
COc1cc(/C=C/[N+](=O)[O-])ccc1OC(=O)c1cccnc1 | 18 | -1 | x | 66* | -19
CCCCCn1c(NC(=O)c2ccco2)c(C(=O)OCC)c2nc3ccccc3nc21 | 8 | 0 | 2 | 62* | -11
CC(C)=CCc1c(O)cc2c(c1O)C(=O)CC(c1ccc(O)cc1)O2 (configuration not stated) | -1 | 1 | -1 | 52* | -12
COCc1cc(OC(=O)N(C)C)nc2c1c(C)nn2C | 3 | 0 | -2 | 57* | 6
CCCNC(=O)N1[C@H]2CC[C@@H]1C(C(=O)OC)=C(c1ccc(C(C)=O)cc1)C2 | 5 | x | 2 | -9 | 9
Cc1ccccc1-[n+]1c(-c2ccccc2)cc(-c2ccccc2)cc1-c1ccccc1 | u | 2 | 0 | 63* | 10
O=C1NC(=O)C(=Cc2ccc(-c3ccc(Cl)cc3)o2)C(=O)N1 | 1 | 0 | 4 | 56* | -15
COC(=O)C1=C(c2cccc(C#N)c2)C[C@@H]2CC[C@H]1N2C(=O)NC1CCCCC1 | -2 | x | 1 | -1 | -6
CCN1CCN(c2ccc([N+](=O)[O-])cc2C=C2C(=O)NC(=O)NC2=O)CC1 | 2 | 24* | -1 | -13 | -24
O=C(c1cccnc1)c1cc2ccccc2[nH]1 | -30 | 16* | 0 | -27 | -33
CN(C)Cc1ccccc1OC(=O)N(C)C | -9 | 0 | 4 | -7 | -11
C=C1C(=O)OC2C1CCC(C)C1(O)C=CC(=O)C21C (configuration not stated) | -74 | x | x | -17 | 33
C=C1C2C[C@@]3([C@@H]1O)[C@@H](C[C@@H]2O)[C@@]12C4[C@@H]3C[C@@H]1[C@@](C)(CC[C@@H]2O)CN4CC | 3 | x | 2 | 7 | 12
NC(=O)c1c(Br)n(C2OC(CO)C(O)C2O)c2ncnc(N)c12 (configuration not stated) | -6 | x | x | 10 | -12
CN1C(=O)C(C2c3ccccc3C(=O)N2Cc2ccccc2)C(=O)N(C)C1=O (configuration not stated) | -8 | 0 | 2 | 51* | 3
CC1CCN(C(CC(=O)c2ccccc2)C(=O)c2ccccc2)CC1 (configuration not stated) | -12 | x | x | -46 | -135
COC(=O)C1=C(c2ccc(C(C)=O)cc2)C[C@@H]2CC[C@H]1N2C(=O)NCC1CC1 | -5 | x | 7 | -15 | -32
Cc1ccc(OCCOc2cccc(C=C3C(=O)NC(=O)NC3=O)c2)c(C)c1 | 45* | -2 | 5 | -70 | -217
COC(=O)C1=C(c2ccc(-c3ccccc3)c(F)c2)C[C@@H]2CC[C@H]1N2C(=O)NCCOc1ccccc1 | 8 | x | 1 | 17 | -6
COc1ccc(-n2nnnc2C(CCc2ccccc2)N2CCC3(CC2)C(=O)NCN3c2ccccc2)cc1 (configuration not stated) | x | x | x | 14 | -14
CC(=O)O[C@H]1[C@H]2O[C@]23[C@@H]2CC[C@]4(O)C[C@@H](O)CC[C@]4(C)C2CC[C@]3(C)[C@H]1c1ccc(=O)oc1 (some centres not stated) | 49* | x | -2 | 56* | 8
O=C(CCCc1ccc(N(CCCl)CCCl)cc1)NCc1ccccc1 | 42* | x | x | 13 | -75
CC1(C)C(C(=O)N2CCN(c3ccc(Cl)cc3)CC2)C1(C)C | -3 | 0 | -3 | 21 | -6
CCOC(=O)[C@]12Cc3ccc(C)cc3[C@H]1N(C1CCCCC1)C(=O)c1ccccc12 | x | x | x | 51* | 12
SMILES | LMP1 NFkB inh | HIF activator | NR2E3 ag-1 | TROY signal inh | NR2E3 ag-2
NC(N)=N/N=C/c1ccc(N(c2ccccc2)c2ccccc2)cc1 | 4 | -3 | 2 | 69* | 25
CCOc1cc2c(cc1OCC)-n1cccc1C(c1c(O)cccc1OC)NC2 (configuration not stated) | 6 | -1 | 1 | -7 | -19
Cc1ccc2c(C)c3ccc4ccccc4c3c[n+]2c1 | -5 | x | x | -22 | -12
N=Cc1c(O)n(-c2ccc(C34CC5CC(CC(C5)C3)C4)cc2)c(=O)[nH]c1=O | 0 | x | -1 | 54* | 37
O=C(c1ccccc1)C(CN1CCCC1)c1ccccc1 (configuration not stated) | 73* | -4 | -3 | 11 | 3
CCn1c(O)c(C=Nc2ccc(S(N)(=O)=O)cc2)c(=O)[nH]c1=S | -7 | 0 | 0 | 52* | 2
